Compound activity: PubChem BioAssay, Broad Institute
RAD54 inh = RAD54 (human) branch migration inhibition. 0.14% of 360,000 active. RAD54 Holliday junction branch migration, FAM/BHQ fluorescence. AID 602329. Q92698. inhibition, % at 10.4 µM;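 active = mean normalized replicate activity at least 40 and at least half of replicates scoring 40 or more; inconclusive = only one of the two criteria met; inactive = mean below 40 and under half of replicates reaching 40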;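 note: 0% = median of neutral control wells and 100% = median of positive control wells; inhibitors cause a drop in the FAM fluorescence signal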
MLL AF4-AF9 inh = inhibitors of human MLL-AF4/AF9 interaction | P42568 | AlphaScreen, biotin-AF4 peptide binding to FLAG-AF9 | inhibition, % at 10 µM | 0.47% of 350,000 active;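 active = every replicate reaching a set inhibition limit, whatever the replicate mean, cut at about 25% in these data; inconclusive = mean inhibition reaches that limit but some replicates miss it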;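 note: 0% = plate neutral control median and 100% = total signal loss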
E-selectin induc = E-selectin induction on HUVECs; 0.37% of 260,000 active; activation, % at 7.58 µM; P16581; HUVEC E-selectin immunofluorescence imaging; normalized: neutral wells 0, TNF-alpha wells 100;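 active = mean E-selectin-positive cell signal at least 10% of the positive control, reached in at least 60% of replicates, without over 20% cell loss; inconclusive = no rule given, readout overlaps actives, possibly toxicity-flagged; inactive = the rest, including those meeting only one limit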
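Assay system: HUVEC, human umbilical vein endothelial cells / Amount: 3,000 HUVEC/well / Controls: TNF-alpha positive control, DMSO neutral control / Compound dosing: single concentration / Medium: EGM-2 over gelatin coat / Evaluation: percent E-selectin-positive cells / Signal: immunofluorescence imaging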
GSIS activator = primary screen for activators of insulin secretion dependent on glucose, INS-1E cells, GLuc reporter luminescence | activation, % at 16.6 µM | 0.61% of 370,000 active | INS-1E GLuc reporter insulin secretion, 2-3 h;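 active = lowest replicate activation of at least 40%, so every replicate reaches that level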;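 note: 0% = median of neutral control wells and 100% = median of IBMX positive control wells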
RAD52 anneal inh = RAD52 (human) annealing inhibition; recombinant RAD52 DNA annealing, FRET fluorescence; 0.46% of 360,000 active; P43351; AID 651710; inhibition, % at 18.7 µM;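 active = every replicate showing at least 50% inhibition; inconclusive = mean inhibition at least 50% but not in every replicate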
Target sequence (P43351 whole entry, looked up): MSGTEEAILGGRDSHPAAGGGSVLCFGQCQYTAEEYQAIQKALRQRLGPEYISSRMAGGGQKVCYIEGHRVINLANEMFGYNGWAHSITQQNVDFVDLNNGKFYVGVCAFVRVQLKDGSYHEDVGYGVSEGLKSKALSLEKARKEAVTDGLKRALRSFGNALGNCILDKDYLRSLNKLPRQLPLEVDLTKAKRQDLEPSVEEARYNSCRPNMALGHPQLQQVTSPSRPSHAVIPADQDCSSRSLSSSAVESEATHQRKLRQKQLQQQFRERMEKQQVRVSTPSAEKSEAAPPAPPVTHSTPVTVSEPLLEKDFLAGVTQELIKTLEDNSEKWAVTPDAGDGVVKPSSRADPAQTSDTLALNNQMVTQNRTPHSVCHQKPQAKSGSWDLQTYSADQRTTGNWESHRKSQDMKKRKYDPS
Ecoli rRNA inh = selective bacterial rRNA inhibition in E. coli. E. coli WT GFP vs humanized-ribosome RFP mutants, fluorescence, 24 h; stronger effect = lower value; DMSO median 0, no signal -100. GFP signal change (wild-type ribosome), % (test concentration not listed). 1.6% of 350,000 active;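 active = significant combined selectivity score with lowered wild-type GFP, culture density cut under 30%, mutant RFP and density less affected; inactive = any of these conditions unmet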
AID977621 = growth inhibition of wild-type GFP E. coli, dose response, H69 mutant RFP, cherry-pick | shares compounds with Ecoli rRNA inh | activity change, negative = inhibition at 50 µM | 1,900 tested, under 10 active | AID 977621 | E. coli wild-type GFP strain growth, fluorescence, 24 h;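 active = Wild-type ribosome reporter drop at least double the humanized mutant ribosome reporter drop, growth loss under a set limit; inconclusive = no clear call, values can overlap the other calls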;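 note: wild-type GFP and H69 mutant RFP strains grown together 50/50 in each well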
AID977628 = growth of wild-type and h24-humanized E. coli strains – h24 mutant RFP vs wild-type GFP, cherry-pick, dose response | 1,900 tested, under 10 active | E. coli WT GFP strain growth, fluorescence, 24 h | shares compounds with Ecoli rRNA inh | activity change, negative = inhibition at 50 µM;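 active = compound lowering the normal-ribosome reporter at least twice as much as the humanized-ribosome reporter, growth loss under a set limit; inconclusive = no clear call, values can overlap the other calls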;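 note: wild-type GFP and h24 humanized RFP strains co-cultured 1 to 1 per well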
Starred values were filed as active, the others as inactive; ? = inconclusive; . = no result shown. Shown are actives, neighbours in structure and some others; about 2.6% of the full set was active somewhere.

SMILES	RAD54 inh	MLL AF4-AF9 inh	E-selectin induc	GSIS activator	RAD52 anneal inh	Ecoli rRNA inh	AID977621	AID977628
O=C(Nc1cccc(Cl)c1)N1C[C@H]2[C@@H](c3ccccc31)[C@H](CO)N2Cc1ccncc1	-4	1	3	-4	-29	-29*	.	?
C[C@H](CO)N1C[C@H](C)[C@@H](CN(C)S(=O)(=O)c2ccc(Cl)cc2)Oc2ccc(NC(=O)NC3CCCCC3)cc2CC1=O	-4	1	1	-4	8	-1	.	.
C[C@@H]1CN([C@@H](C)CO)C(=O)c2cc(C3=CCCCC3)cnc2O[C@H]1CN(C)Cc1ccccn1	-3	0	0	8	-7	1	.	.
O=C1OCCC1Sc1nc2ccccc2c(=O)n1Cc1ccccc1 (stereo unspecified)	.	3	.	15	8	-21*	.	-15
Cc1cc(C)cc(NC(=O)c2cccc(NC(=O)c3ccco3)c2)c1	-10	.	0	-15	2	-24*	-25	.
O=C(/C=C/c1ccccc1)N(Cc1cccs1)C1CCS(=O)(=O)C1 (stereo unspecified)	-2	.	0	-2	-13	-13	.	.
CSc1nc2nc3c(cc2c(=O)n1-c1ccccc1C)CCCC3	-4	-6	1	-26	-22	-30*	-16	-11
Cc1noc(C)c1NC(=O)N(C)C[C@@H]1OCCCC[C@H](C)Oc2ccc(NS(=O)(=O)c3ccc(F)cc3)cc2C(=O)N([C@@H](C)CO)C[C@@H]1C	-7	0	0	0	13	-2	.	.
COc1ccc(-c2csc(NC(=O)c3ccccc3S(C)(=O)=O)n2)cc1	.	3	0	-11	-8	-36*	-6.3	?
CCCC[n+]1ccn(-c2nc3ccccc3nc2[N-]S(=O)(=O)c2cccs2)c1	94*	1	2	-30	-11	-26*	.	-8.4
CCOC(=O)C1(CCOc2ccccc2)CCN(Cc2ccc(O)cc2)CC1	-2	2	1	-7	4	13	.	.
NC(=O)c1sc2nnc(-c3ccccc3)c(-c3ccccc3)c2c1N	-4	.	0	1	-105	-29*	.	-8.1
CCCN(C)C[C@H]1OCCCC[C@@H](C)Oc2ccc(NC(=O)Cc3ccccc3)cc2C(=O)N([C@@H](C)CO)C[C@H]1C	.	.	0	-18	.	5	.	.
CC(=O)c1c(N2CCOCC2)nc2ccc(Cl)cc2c1-c1ccccc1	.	.	.	-8	-11	-19*	0.093	.
O=C(NCCc1ccc(Cl)cc1)C1CCN(S(=O)(=O)c2cccs2)CC1	1	.	.	.	.	.	.	.
CCCC(=O)Nc1cccc(S(=O)(=O)N(C)c2ccccc2)c1	4	.	.	-16	.	.	.	.
COc1ccc(CCN2CN(S(=O)(=O)c3ccc(OC)cc3)c3nc4ccccc4nc32)cc1	.	-6	0	-7	-46	-9	.	.
Cc1ccc(-c2c[n+](CC(=O)OCc3ccccc3)c3n2CCC3)cc1	-12	4	.	-22	2	-14*	-20	-8.4
CCc1cccc(CC)c1NC(=O)Cn1c(-c2ccc(F)cc2)noc1=O	.	0	4	0	-13	-17*	-8.7	5.4
CCCNC(=O)N1CC2(CN(S(=O)(=O)c3cccc(OC)c3)C2)c2c(n(C)c3cc(OC)ccc23)[C@@H]1CO	.	.	.	3	.	-4	.	.
O=[N+]([O-])c1ccc(N2CCCC2)cc1N1CCCC1	6	.	.	19	.	.	.	.
C[C@H](CO)N1C[C@H](C)[C@@H](CN(C)C(=O)NC2CCCCC2)Oc2ccc(NC(=O)C3CCCCC3)cc2CC1=O	-4	1	-5	-3	14	1	.	.
CCC1(C)Cc2c(sc3nc(SC)nc(NCCN(C)C)c23)CO1 (stereo unspecified)	9	.	.	.	.	.	.	.
COc1ccccc1-c1noc2ncnc(Nc3ccccc3C)c12	-3	-2	.	12	-18	-27*	-6.9	-17
Cc1ccc(C)c(-c2[nH]ncc2CN2CCCC(CO)(Cc3ccccc3C)C2)c1 (stereo unspecified)	.	8	-1	-8	-3	-30*	-8.9	.
SMILES	RAD54 inh	MLL AF4-AF9 inh	E-selectin induc	GSIS activator	RAD52 anneal inh	Ecoli rRNA inh	AID977621	AID977628
Cc1noc(C)c1NC(=O)Nc1ccc2c(c1)C(=O)N([C@H](C)CO)C[C@H](C)[C@H](CN(C)C(=O)Nc1ccc3c(c1)OCO3)OCCCC[C@H](C)O2	-6	0	0	-6	4	0	-1.4	12
C[C@@H]1CN([C@@H](C)CO)C(=O)c2cc(NC(=O)Nc3ccccc3)ccc2O[C@@H](C)CCCCO[C@H]1CN(C)S(=O)(=O)c1cn(C)cn1	0	-1	1	1	14	0	.	.
COc1ccc(CN2C(=O)CC(Cc3cc(C)cc(C)c3)C2=O)cc1OC (stereo unspecified)	.	-207	-2	-28	-10	-20*	-7.8	.
COc1ccccc1CNC(=O)C[C@@H]1C=C[C@H](NC(=O)CN(C)C)[C@H](CO)O1	1	0	0	5	-8	2	.	.
Cc1noc(C)c1NC(=O)Nc1ccc2c(c1)C(=O)N([C@@H](C)CO)C[C@@H](C)[C@H](CN(C)C(=O)Nc1ccc3c(c1)OCO3)OCCCC[C@@H](C)O2	-2	3	0	3	15	1	?	13
CCSc1nc2ccccc2c(=O)n1CCc1ccc(OC)c(OC)c1	2	-4	1	2	-2	-33*	.	?
Cc1cccc(C(=O)NC(=S)NNC(=O)Cc2ccccc2)c1	.	0	1	-61	-17	-48	.	.
COc1cc(NC(=O)c2ccc(Cl)cc2)c(OC)cc1NC(=O)CN1CCCCC1	.	0	.	-16	5	-26*	-11	-10
C=C(C)Cn1c(SCC(=O)O)nc2c1c(=O)[nH]c(=O)n2C	16	-11	.	2	-9	-12*	?	?
CO[C@H]1CN(C)C(=O)c2ccc(NC(C)=O)cc2OC[C@H](C)N(C(=O)c2ccncc2)C[C@H]1C	-1	-4	0	-5	5	-1	.	.
C[C@@H]1CCCCO[C@@H](CN(C)C(=O)CCCN(C)C)[C@@H](C)CN([C@H](C)CO)C(=O)c2cc(NC(=O)Nc3cccc4ccccc34)ccc2O1	14	-5	0	7	20	3	-1.8	?
COc1ccc(-c2csc(NC(=O)c3ccoc3C)n2)cc1	.	-1	1	9	-21	-25*	.	-7.2
Cc1noc(C)c1NC(=O)Nc1ccc2c(c1)C(=O)N([C@H](C)CO)C[C@H](C)[C@H](CN(C)C(=O)Nc1ccc3c(c1)OCO3)OCCCC[C@@H](C)O2	-2	-1	0	16	-3	5	-7.1	?
Cc1cc(C(=O)COC(=O)CNC(=O)c2ccccc2)c(C)n1CC1CCCO1 (stereo unspecified)	.	1	0	-5	-9	-20*	-4.9	-10
COc1ccc(CCNC(=O)CCS(=O)(=O)c2ccc3c(c2)NC(=O)CS3)cc1OC	-20	-4	0	43	-24	9	.	.
